The IC50 is the midpoint of a concentration-inhibition curve. A lower IC50 goes with higher potency. A word on the inhibition in vivo: it is the drop in the measured response relative to a control, in per cent. Read a low inhibition in vivo as little suppression. The term Inhibition denotes the change of the read-out against control, counted positive when it falls. Lower therefore signals a weak effect.

One test concerns CCRF-CEM. Nature of the test: Concentration required to inhibit growth of CCRF-CEM cells in culture for 72 hr to 50% of control growth. It is filed as functional, cell-based. As to conditions: Homo sapiens.
A short description of test [1]: Antitumor activity in vivo against the 6C3HED lymphosarcoma dosed for 10 days at 270 mg/kg. It is filed as functional. Particulars: Mus musculus, 192 h, in the assay text read “8 days” for “10 days”. A digest of the protocol:
(§1)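 Tumor fragments (about 1–2 mm) implanted sc via trochar into a subaxillary site of syngeneic mice (C3H, C57BL/6, Balb/C or DBA/2) or Holtz rats. Groups were 7–10 randomized animals. Compound was suspended in 2.5% Emulphor in 0.9% saline and given orally by gavage or ip, usually from the day after implantation. Tumor volume versus untreated controls was measured one day after the final dose and reported as % inhibition. Scoring bands: +++ 95–100%, ++ 80–94%.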

Test [2] can be described thus: Antitumor activity in vivo against the 6C3HED lymphosarcoma, dosed for 8 days at 300 mg/kg. As to conditions: Mus musculus, 192 h.
The nature of test [3]: Antitumor activity in vivo against the 6C3HED lymphosarcoma dosed for 10 days at 300 mg/kg (intraperitoneal dosing for 8 days). It is filed as functional. Particulars: Mus musculus, ip. The method in brief: as §1
Test [4] in a line: Antitumor activity in vivo against the 6C3HED lymphosarcoma dosed for 10 days at 1600 mg/kg (intraperitoneal dosing for 8 days). It is filed as functional. Particulars: Mus musculus, ip. The method in brief: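 Solid tumor fragments of about 1–2 mm were implanted sc by trochar into the subaxillary site of syngeneic mice. Treatment began the day after implantation. Compound was suspended in 2.5% Emulphor in 0.9% saline and given ip. Groups had 7–10 randomized animals. Percent inhibition of growth was scored from tumor volume versus controls one day after the final dose.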

In test [5] the test system is Colon 26. Nature of the test: Antitumor activity in vivo expressed as percent of inhibition in C-26-colon carcinoma cell line. It is filed as functional, Mus musculus. A digest of the protocol:
as §1

For test [6], the system named is B16. As to the kind of experiment: Antitumor activity in vivo expressed as percent of inhibition in B-16-melanoma […] cell line. It is filed as functional, Mus musculus. A digest of the protocol: as §1
Test [7] has as its system M-5 (Mus musculus). As to the kind of experiment: Antitumor activity in vivo expressed as percent of inhibition in M-5-ovarian carcinoma cell line.
Test [8] relates to CA-755. Nature of the test: Antitumor activity in vivo expressed as percent of inhibition in CA-755-mammary adenocarcinoma tumor cell line. It is filed as functional, Mus musculus. A digest of the protocol: as §1
In a further test the test system is P1534J. Nature of the test: Antitumor activity in vivo expressed as percent of inhibition in P1534J-lymphatic leukemia cell line. It is filed as functional, Mus musculus.
Test [9] deals with X5563. As to the kind of experiment: Antitumor activity in vivo expressed as percent of inhibition in X5563-plasma cell myeloma cell line. It is filed as functional, Mus musculus. The method in brief:
as §1

In test [10] the test system is Lewis lung carcinoma cell line. As to the kind of experiment: Antitumor activity in vivo expressed as percent of inhibition in Lewis-lung carcinoma cell line. It is filed as functional, Mus musculus. The method in brief: as §1
The subject of test [11] is 6C3HED. As to the kind of experiment: Antitumor activity in vivo expressed as percent of inhibition in 6C3HED-lymphosarcoma tumor cell line. It is filed as functional, Mus musculus. The method in brief:
as §1

The subject of test [12] is Rattus norvegicus. Nature of the test: Antitumor activity in vivo expressed as percent of inhibition in Yoshida-sarcoma (rat) cell line. It is filed as functional. A digest of the protocol:
as §1

The subject of another test is L1210. As to the kind of experiment: Antitumor activity in vivo and the activity was determined as percent increase in life span determined against L1210V-lymphocytic leukemia tumor cell lines. It is filed as functional, Mus musculus. A digest of the protocol: (§2)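 The ascites tumor inoculum of 1 × 10^6 cells was given ip to DBA/2 mice, and treatment started the next day. Compound was suspended in 2.5% Emulphor in 0.9% saline. Groups had 7–10 animals. %ILS = (MDD treated − MDD control)/MDD control × 100. Deaths before the control median day of death were counted as toxic. Values are optimal from at least two experiments.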

Test [13] deals with P388. Nature of the test: Antitumor activity in vivo and the activity was determined as percent increase in life span determined against P388-lymphocytic leukemia tumor cell lines. It is filed as functional, Mus musculus. The method in brief: as §2
Test [14] deals with C3H. Nature of the test: Antitumor activity in vivo expressed as percent of inhibition in C3H-mammary adenocarcinoma cell line. It is filed as functional, Mus musculus. A digest of the protocol: as §1
Test [15] relates to Rattus norvegicus. As to the kind of experiment: Hypoglycemic activity expressed as (Maximum reduction in blood glucose in mg/dL relative to predosing glucose level)/(time in hours at which maximum reduction occurred). It is filed as functional. A digest of the protocol:
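Fed male Sprague-Dawley rats (175–200 g), four per compound, received a single oral gavage dose of 200 mg/kg suspended in 5% acacia. Tail blood was sampled before dosing and at 1, 2, 3 and 5 h, and glucose was measured by glucose oxidase/peroxidase colorimetry. Each rat served as its own control. Value = maximum fall from predose glucose (mg/dL) divided by the hour at which that maximum occurred.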

In test [16] the test system is C3H. Nature of the test: Antitumor activity in vivo expressed as percent of inhibition in C3H-mammary adenocarcinoma cell line; 95-100% inhibition. It is filed as functional, Mus musculus. The method in brief:
as §1

The test system of test [17] is Colon 26. As to the kind of experiment: Antitumor activity in vivo expressed as percent of inhibition in C-26-colon carcinoma cell line; 95-100% inhibition. It is filed as functional, Mus musculus. The method in brief: as §1
For test [18], the system named is X5563. As to the kind of experiment: Antitumor activity in vivo expressed as percent of inhibition in X5563-plasma cell myeloma cell line; 60-79 % inhibition. It is filed as functional, Mus musculus. A digest of the protocol:
as §1

Test [19] relates to M-5 (Mus musculus). Nature of the test: Antitumor activity in vivo expressed as percent of inhibition in M-5-ovarian carcinoma cell line; 95-100% inhibition.
Test [20] relates to CA-755. As to the kind of experiment: Antitumor activity in vivo expressed as percent of inhibition in CA-755-mammary adenocarcinoma tumor cell line; 95-100% inhibition. It is filed as functional, Mus musculus. A digest of the protocol: as §1
The next test concerns M109. Nature of the test: Antitumor activity in vivo expressed as percent of inhibition in Madison-lung carcinoma cell line; 80-94% inhibition. It is filed as functional, Mus musculus. A digest of the protocol:
as §1

For test [21], the system named is P388. Nature of the test: Antitumor activity in vivo and the activity was determined as percent increase in life span determined against P388-lymphocytic leukemia tumor cell lines; 50-99 %. It is filed as functional, Mus musculus. The method in brief:
as §2

Test [22] concerns B16. Nature of the test: Antitumor activity in vivo expressed as percent of inhibition in B-16-melanoma (solid) cell line. It is filed as functional, Mus musculus. A digest of the protocol:
as §1

The test system of test [23] is 6C3HED. As to the kind of experiment: Antitumor activity in vivo expressed as percent of inhibition in 6C3HED-lymphosarcoma tumor cell line; 95-100% inhibition. It is filed as functional, Mus musculus. The method in brief: as §1
The nature of test [24]: Antitumor activity in vivo against the 6C3HED lymphosarcoma dosed for 10 days at 600 mg/kg. It is filed as functional. Particulars: Mus musculus, 192 h, in the assay text read “dosed for 8 days” for “dosed for 10 days”. The method in brief:
as §1

≈ marks a conversion by molar mass, not a printed value.

In the test with CCRF-CEM, `O=C(Nc1cccc(C(F)(F)F)c1)NS(=O)(=O)c1ccc([N+](=O)[O-])cc1` showed an IC50 above 20 µg/mL. In test [1], this compound gave an inhibition in vivo at 270 mg/kg of 20%.
Consider `O=C(NC(=O)c1ccccc1)Nc1ccc(Cl)cc1`, for which the IC50 with CCRF-CEM was above 20 µg/mL. The inhibition in vivo at 300 mg/kg in test [2] came out at 7%; in test [3], 0%.
With `O=C(NC(=O)c1c(F)cccc1F)Nc1ccc(Cl)cc1` [DIFLUBENZURON], in the test on CCRF-CEM, the IC50 was above 20 µg/mL. The inhibition in vivo at 300 mg/kg in test [2] stood at 6%. This compound yielded an inhibition in vivo at 1600 mg/kg in test [4] of 33%.
With `Cc1ccc(S(=O)(=O)NC(=O)Nc2ccc(Cl)cc2)cc1` [LY-181984], the Inhibition in the test with Colon 26 [5] came out at 94%; in the test with B16 [6], 79%; with M-5 (Mus musculus) [7], 100%; in the test with CA-755 [8] it was 100%; in the test on P1534J, 100%; in the test with X5563 [9], 94%. Besides, the Inhibition is below 60% in [10], 100% with 6C3HED [11], 79% with Rattus norvegicus [12] and 94% with C3H [14]. Moreover, in the test on CCRF-CEM, the midpoint of inhibition, the IC50, lay at 8.9 µg/mL (≈ 27.4 µM). The compound also showed an inhibition in vivo at 300 mg/kg in test [2] of 100%. Besides, the Increase in life-span in the test with L1210 and in the test with P388 [13] was below 50% throughout.
As to `O=C(Nc1ccc(Cl)cc1)NS(=O)(=O)c1ccc2c(c1)CCC2` [SULOFENUR], in the test on Rattus norvegicus [15], the Ratio stood at 0. Further, the Inhibition with C3H [16] is 100%; in the test on Colon 26 [17], 100%; in the test on X5563 [18] it was 79%; in the test on M-5 (Mus musculus) [19] it was 100%; in the test on CA-755 [20] it was 100%; in test [10] it was below 60%. The results for the Inhibition in the test on M109, in the test with B16 [22] and in the test with 6C3HED [23] were 94%, below 60% and 100%, respectively. Further, the IC50 with CCRF-CEM was found to be 11.2 µg/mL (≈ 31.9 µM). The compound also displayed an inhibition in vivo at 300 mg/kg in test [2] of 100%. In addition, the Increase in life-span with P388 [21] came to 99%.
With `CCCCNC(=O)NS(=O)(=O)c1ccc(C)cc1` [TOLBUTAMIDE], in test [24], the inhibition in vivo at 600 mg/kg was 45%.

The values above are taken from ChEMBL document CHEMBL1124898, “Novel agents effective against solid tumors: the diarylsulfonylureas. Synthesis, activities, and analysis of quantitative structure-activity relationships” (J Med Chem, 1990).
